As usually defined, the ILS is how much longer treated animals lived than controls. Lower therefore signals little gain in survival.

This is an account of results in ChEMBL document CHEMBL1121556, “Structure-activity relationships in a series of newly synthesized 1-amino-substituted ellipticine derivatives” (J Med Chem, 1980).

For series [1], the system named is Nucleic Acid. In words: Apparent association constant towards DNA at concentration of 10e-7/M. To be noted: Bos taurus. The series is classed as nucleic-acid assay. The method, boiled down:
(§1)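 Association constants for DNA binding were derived from absorption changes of calf thymus DNA at 6 × 10^-7 M, expressed as mononucleotide concentration. The buffer was 50 mM Tris-HCl, pH 7.4, with 0.1 M NaCl.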

The test system of series [2] is Nucleic Acid. Nature of the series: B app constant towards DNA. It counts as nucleic-acid assay. The settings on record: Bos taurus. The method, boiled down:
as §1

Series [3] relates to Mus musculus. Nature of the series: In Vivo antitumor activity on grafted tumor friend cells at the dose 2.5 mg/kg and decrease in intravenous 10 e 6 cells and median survival time. It counts as functional. In short, it runs like this:
(§2)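 Friend tumor cells, 10^6, injected iv into syngeneic mice. Mice randomized in groups of 16. Drug dissolved in acidified saline (equimolar acetic acid) and given as a single iv dose 3 days after inoculation. Median survival time recorded. %ILS = (treated median survival − control median survival)/control median survival × 100.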

For series [4], the system named is Mus musculus. Nature of the series: In vivo acute toxicity (lethal dose) against mice by intraperitoneal administration. The series is classed as organism-based. To be noted: ip. The method, boiled down:
(§3)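 Mice (ICFW, C3H or B6D2 F1; 6-8 weeks; 22-24 g) in five groups of six. Drug dissolved in acidified saline (equimolar acetic acid) and given as a single ip or iv dose of 2, 5, 10, 25 or 50 mg/kg. Mortality observed over 30 days to set the lethal dose (LD100) and the highest nonlethal dose (LD0).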

Series [5] relates to Mus musculus. In words: In Vivo evaluation for the antitumor activity on grafted tumor friend cells at the dose 2.5 mg/kg and Increase in the life span. It counts as functional. The method, boiled down: as §2
Series [6] concerns Mus musculus. Nature of the series: In vivo acute toxicity (lethal dose) against mice by intravenous administration. It counts as organism-based. The method, boiled down:
as §3

The test system of series [7] is Mus musculus. Nature of the series: In vivo evaluation for the antitumor activity on L1210 leukemia cells at the dose 2.5 mg/kg administered intraperitoneally 1 day after 10 e5 L1210 leukemia cells and increase in life span. The series is classed as functional. The settings on record: L1210, ip, 24 h, route intraperitoneal.
For series [8], the system named is Friend leukemia cells (Mus musculus). Nature of the series: In vitro concentration required for growth inhibition of murine Friend leukemia cell. The settings on record: read-out: ID50 (the source's name).
The subject of series [9] is Mus musculus. In words: In vivo acute toxicity (nonlethal dose) against mice by intraperitoneal administration. The series is classed as organism-based. The settings on record: ip. The method, boiled down: as §3
Series [10] relates to Mus musculus. Nature of the series: In vivo acute toxicity (nonlethal dose) against mice by intravenous administration. It counts as organism-based. In short, it runs like this: as §3
The subject of series [11] is Mus musculus. In words: In vivo evaluation for the antitumor activity on L1210 leukemia cells at the dose 2.5 mg/kg administered intraperitoneally 1 day after 10 e5 L1210 leukemia cells and Mean survival time. The settings on record: route intraperitoneal. It counts as functional.
Series [12] concerns Mus musculus. In words: In vivo antitumor activity on L1210 leukemia cells at the dose 2.5 mg/kg administered intraperitoneally 1 day after 10 e5 L1210 leukemia cells and range of deaths. The settings on record: route intraperitoneal. The series is classed as functional.

Take `CCN(CC)CCCNc1nccc2c(C)c3[nH]c4ccc(O)cc4c3c(C)c12`: the K app in the series with Nucleic Acid [1] worked out at 2e+07 M⁻¹. For the same compound, the Bapp in the series with Nucleic Acid [2] stood at 0.16. Besides, the MST with Mus musculus [3] turned out to be 11.4 days; in the series on Mus musculus [11] it was 16.4 days. In addition, the LD100 in the series with Mus musculus [4] and in the series with Mus musculus [6] was 7 mg/kg each time. Moreover, the values for the ILS at 2.5 mg/kg with Mus musculus [5] and in the series on Mus musculus [7] were 34.1% and 57.1%, respectively. For the same compound, the IC50 in series [8] was 30 nM. Moreover, the LD0 came out at 2.5 mg/kg in the series on Mus musculus [9] and 2 mg/kg in the series with Mus musculus [10]. In addition, the Range of deaths with Mus musculus [12] turned out to be 19 days.
